Compounds with a hit are over-represented: about 2.6% of the library has one in this group of screens.
Xi reactivation – activators of inactive X chromosome reactivation, primary screen, imaging, XiGFP fibroblasts, GFP high-content imaging, set 2; XiGFP mouse fibroblasts, % GFP-positive cells imaging, 3 d; cells co-treated with 5-aza-dC sensitizer; scaled so ellipticine positive control = 100%; hit rate 0.055% among 360,000; AID 743238, 2013; activation, % at 7.58 µM;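 active = mean normalized replicate activation at least 10% and every replicate at or above 10%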;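 also: 0% = median of on-plate neutral control wells and 100% = ellipticine 6 µM median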
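System: 68-5-11 XiGFP fibroblast line | Buffer or medium: DMEM containing 5-aza-dC | Compound: Single point | Times: Compounds 3 days, fix/stain 15 min at room temperature | Benchmarks: Positive control ellipticine, 6 µM final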
SR-BI uptake up – activators of SR-BI mediated DiI-HDL uptake, primary screen, ldlA[mSR-BI] CHO cells, DiI fluorescence | hit rate 0.096% among 320,000 | AID 504775, 2011 | activation, % at 12.5 µM | 3 h; 100 = double the neutral-control signal;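 active = mean replicate activation of at least 60% and every replicate at or above 60%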;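 also: 0% = median plate neutral-control signal and 100% = twice that signal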
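Test system: SR-BI-overexpressing, LDLR-lacking CHO cells. Measured by: DiI fluorescence, bottom read. Medium: Ham's F12 with 0.5% BSA, HEPES 25 mM, pH 7.4. Timing: 3 h uptake period with compound, 37 °C.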
PvdQ inh – P. aeruginosa PvdQ acylase inhibitors, primary screen, biochemical, fluorescence, plate reader and imaging, single point; inhibition, % at 10 µM; AID 488965, 2010; purified PvdQ acylase; PvdQ acylase [Pseudomonas aeruginosa LESB58]; hit rate 0.063% among 340,000; in the data active = inhibition above about 30%, passing the limit was not always enough;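 also: 0% = vehicle neutral wells and 100% = reference inhibitor wells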
Ecoli rRNA inh – reduced GFP signal of wild-type E. coli, primary screen, bacterial rRNA inhibitor project, GFP/RFP fluorescence, OD600, single point; GFP signal change (wild-type ribosome), % (test concentration not listed); E. coli WT GFP vs humanized-ribosome RFP mutants, 24 h; stronger effect = lower value; DMSO median 0, no signal -100; hit rate 1.6% among 350,000;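 active = significant combined selectivity score with lowered wild-type GFP, culture density cut under 30%, mutant RFP and density less affected; inactive = any of these conditions unmet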
SR-BI DiI inh – inhibitors of SR-BI mediated HDL lipid uptake, primary screen, ldlA[mSR-BI] cells, fluorescence, single point; ldlA[mSR-BI] CHO cells, DiI-HDL uptake fluorescence, 3 h; hit rate 0.96% among 320,000; inhibition, % at 12.5 µM; Scavenger receptor class B member 1 (Mus musculus), Q61009;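 active = mean replicate inhibition of at least 70% and a set share of replicates each scoring 70 or more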;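 also: 0% = median of neutral control wells and 100% = median of positive control wells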
dFosB activator – activators of delta FosB homodimer, primary screen, biochemical, fluorescence polarization, TAMRA-CDK5 oligo, single point; hit rate 0.99% among 340,000; activation, % at 25 µM; purified delta FosB; percent of positive-control signal above neutral wells; Protein FosB (Mus musculus), P13346;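 active = mean activation above about 17%, with every replicate also reaching it, limit read from the data, passing the limit was not always enough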
Target sequence (P13346 whole entry, looked up): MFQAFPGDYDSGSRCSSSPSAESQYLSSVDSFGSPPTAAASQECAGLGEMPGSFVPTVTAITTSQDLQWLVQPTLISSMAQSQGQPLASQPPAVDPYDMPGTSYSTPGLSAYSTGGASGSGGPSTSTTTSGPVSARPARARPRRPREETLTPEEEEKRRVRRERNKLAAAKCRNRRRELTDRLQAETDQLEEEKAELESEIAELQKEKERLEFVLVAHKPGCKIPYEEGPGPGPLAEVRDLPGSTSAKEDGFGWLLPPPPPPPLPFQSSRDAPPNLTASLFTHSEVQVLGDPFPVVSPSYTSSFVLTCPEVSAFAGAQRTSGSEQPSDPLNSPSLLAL
The depositor's hits bear a star; . = no result shown.

SMILES | Xi reactivation | SR-BI uptake up | PvdQ inh | Ecoli rRNA inh | SR-BI DiI inh | dFosB activator
Cc1ccc(Cl)cc1NC(=O)CNCC(c1ccccc1)N(C)C (stereo unspecified) | 0.0 | 20.1 | -12.3 | 7.5 | -20.1 | -6.4
CCN1C(=O)C(=O)c2cc(C)ccc21 | 0.5 | 5.6 | -7.4 | 4.8 | -5.6 | -8.6
COc1ccc(C(=O)Nc2ccccc2N2CCCCC2)cc1[N+](=O)[O-] | 0.5 | -77.5 | 10.4 | 13.4 | 77.5* | 0.1
CC(C)C(=O)N1CCN(c2ccc([N+](=O)[O-])cc2Cl)CC1 | -0.1 | 9.1 | -3.0 | 1.6 | -9.1 | 1.9
N=C1/C(=C\c2ccc(-c3cc(Cl)cc(Cl)c3)o2)C(=O)N=C2SC=C(c3ccccc3)N12 | 0.0 | -45.7 | -7.6 | . | 45.7 | -2.2
COc1ccccc1N(C)S(=O)(=O)c1ccc(C(=O)NNC(=O)c2ccccc2O)cc1 | 1.3 | -126.1 | -13.6 | -16.1 | 126.1* | 7.8
CC1(C(=O)NS(=O)(=O)c2ccc(Cl)s2)CCN1C(=O)C1(c2ccccc2)CCCC1 (stereo unspecified) | 0.2 | . | . | -31.0* | . | .
Cc1cc(Cl)ccc1Nc1ncccc1C(N)=O | 0.0 | 14.2 | -2.9 | 1.5 | -14.2 | -10.3
COc1ccc(OCC(=O)N2CCN(C(=O)COc3ccc(Br)cc3)CC2)cc1 | . | -48.2 | -8.4 | . | 48.2 | -2.6
COc1cccc(OCC(=O)NNC(=O)c2ccc3ccccc3c2O)c1 | 0.4 | . | 2.3 | -1.1 | 89.0* | -5.2
C=CCNC(=O)c1ccccc1NC(=O)c1ccc(Cl)c(S(=O)(=O)Nc2ccccc2)c1 | . | -63.0 | 3.3 | -36.4* | 63.0 | -17.3
O=C(c1cc2ccccc2[nH]1)N1O[C@@H]2C=C[C@H]1C2 | 0.1 | -1.7 | -4.0 | 0.5 | 1.7 | -1.9
Cc1cc(C)cc(NC(=S)N2CCN(c3ccccn3)CC2)c1 | 0.3 | . | -10.3 | -21.9* | . | -4.6
Cc1ccc(C(CCN)c2ccco2)cc1 (stereo unspecified) | . | 1.9 | -2.6 | . | -1.9 | -2.9
C=CCOC(=O)C1=C[C@H](c2coc3ccccc3c2=O)C[C@H](OCc2ccc(CO)cc2)O1 | 0.1 | 20.0 | -8.3 | -21.0* | -20.0 | -7.2
Cc1ccc(C(CC(N)=O)c2ccco2)cc1 (stereo unspecified) | . | 71.3* | -22.3 | . | -71.3 | -0.3
CCC1CCCCN1S(=O)(=O)c1ccc(NC(=O)c2nc(S(C)(=O)=O)ncc2Cl)cc1 (stereo unspecified) | 0.0 | -22.9 | -14.5 | -28.8* | 22.9 | -5.9
O=C(OCn1ncc(Br)c(Br)c1=O)c1ccccc1Cl | . | 8.6 | 3.9 | -20.1* | -8.6 | -4.6
N=C1/C(=C/c2cccn2CCOc2ccccc2)C(=O)N=C2SC=C(c3ccccc3)N12 | 0.0 | -74.9 | -12.6 | 1.7 | 74.9* | -3.7
CCCC(=O)Nc1nc(C)c(-c2csc(Nc3ccccc3C)n2)s1 | 0.0 | -28.5 | -12.4 | -1.5 | 28.5 | -11.0
O=C(N/N=C/c1ccccc1O)c1ccc2c(c1)OCO2 | 0.3 | -81.2 | 1.1 | 7.7 | 81.2* | -1.6
CCCCn1c(N)c(N(CC(C)C)C(=O)Cn2c(=O)cnc3ccccc32)c(=O)[nH]c1=O | -0.1 | 41.8 | -4.8 | 10.5 | -41.8 | -8.2
COc1cc2c(cc1NC(=O)CSc1ccc(C)cc1)oc1ccccc12 | . | -45.7 | -3.6 | 20.9 | 45.7 | -3.5
O=C(Nc1ccc2c(c1)[C@H]1C[C@@H](CC(=O)N3CCOCC3)O[C@H](CO)[C@H]1O2)NC1CCCCC1 | 0.0 | . | . | 2.9 | . | .
CC(=O)N1CCc2c(sc(NC(=O)c3ccc([N+](=O)[O-])o3)c2C#N)C1 | 0.0 | -4.6 | 15.9 | -5.0 | 4.6 | -9.5
COc1cc(OC)c(OC)cc1/C=C/c1cc(C(=O)O)c2ccccc2n1 | 0.0 | . | -1.3 | -29.8* | . | -5.4
CCCS(=O)(=O)NC(=O)C1(C)CCN(C(=O)c2ccc(F)c(Cl)c2)C1 (stereo unspecified) | 0.1 | . | . | 10.6 | . | .
